Compound activity deposited in PubChem by Broad Institute.
T cruzi growth-1 = T. cruzi proliferation inhibition; 77,000 tested, 5.9% active; inhibition, % at 8.34 µM; T. cruzi beta-gal in NIH3T3, GalScreen luminescence, 90 h;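 active = mean inhibition above about 93%, with at least 55% of replicates each passing it, limit read from the data, passing the limit was not always enough; inconclusive = only one of those two conditions holds; inactive = neither condition holds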
IDH1 mut inh = blocks human IDH1 R132H reductase activity | diaphorase/resazurin fluorescence, 60 min | AID 624101 | inhibition, % at 10 µM | O75874 | 70,000 tested, 0.18% active; in the data active = inhibition above about 34%; inconclusive = no clear call, values can overlap the other calls; inactive = below about 11%
Target sequence (O75874 whole entry R132H): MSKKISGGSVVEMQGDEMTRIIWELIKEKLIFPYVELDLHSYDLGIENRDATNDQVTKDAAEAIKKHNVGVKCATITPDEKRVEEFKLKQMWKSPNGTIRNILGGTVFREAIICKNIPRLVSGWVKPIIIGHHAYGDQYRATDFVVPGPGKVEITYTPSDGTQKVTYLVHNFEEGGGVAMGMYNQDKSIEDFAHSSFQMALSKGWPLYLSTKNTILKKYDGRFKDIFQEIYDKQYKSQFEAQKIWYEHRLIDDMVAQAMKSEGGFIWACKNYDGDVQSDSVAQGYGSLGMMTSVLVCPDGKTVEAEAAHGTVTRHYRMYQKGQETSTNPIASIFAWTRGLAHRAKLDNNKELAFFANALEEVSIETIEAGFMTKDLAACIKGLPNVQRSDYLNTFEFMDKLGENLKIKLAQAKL
GASC1 inh = KDM4C (human) demethylase inhibition; inhibition, % at 12.5 µM; Q9H3R0; 96,000 tested, 0.15% active; GST-KDM4C 2-372, H3K9me3 peptide, LANCE TR-FRET; AID 720574;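 active = mean replicate inhibition above about 25%, with at least 55% of replicates also reaching it, limit read from the data, passing the limit was not always enough; inconclusive = only one of those two conditions met; inactive = neither condition met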
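Material: GST-tagged GASC-1 (JMJD2C) catalytic fragment, aa 2-372. Input: enzyme final amount 10 nM. Medium: HEPES buffer, pH 7.5, plus ascorbate. Reagent: H3K9me3 peptide substrate, Fe(II), 2-oxoglutarate. Doses: single dose. Times: reaction 30 min RT, detection step 1 h RT. Measured by: LANCE TR-FRET. Evaluation: Fall in 671/618 emission ratio as inhibition.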
T cruzi growth-2 = Trypanosoma cruzi proliferation inhibition; T. cruzi beta-gal in NIH3T3, GalScreen luminescence, 90 h; 5,600 tested, 72% active; shares compounds with T cruzi growth-1; inhibition, % at 8.35 µM;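 active = mean replicate inhibition above about 95% and at least 55% of replicates individually reaching it, limit read from the data; inconclusive = only one of the two criteria is met; inactive = neither criterion is met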
T cruzi growth-3 = inhibitors of T. cruzi proliferation; shares compounds with T cruzi growth-1; T. cruzi beta-gal in NIH3T3, GalScreen luminescence, 90 h; inhibition, % at 2.09 µM; 5,600 tested, 21% active; AID 651740;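 active = mean inhibition above about 95%, with at least 55% of replicates also reaching it, limit read from the data; inconclusive = meets just one of the two conditions; inactive = meets neither condition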
NIH3T3 tox = cytotoxicity in mouse NIH/3T3 fibroblasts | shares compounds with T cruzi growth-1 | 5,600 tested, 14% active | NIH/3T3 viability, CellTiter-Glo ATP luminescence, 90 h | cytotoxicity (signal decrease), % at 8.35 µM;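 active = mean signal decrease across replicates above about 35% based on untreated-well scatter, with enough replicates individually passing, limit read from the data; inconclusive = no rule stated though some were filed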
NIH3T3 tox 2 = NIH/3T3 (mouse) viability loss; NIH/3T3 viability, CellTiter-Glo ATP luminescence, 90 h; 5,600 tested, 56% active; inhibition, % at 24.9 µM; shares compounds with T cruzi growth-1;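 active = mean loss of cell viability signal at or above a set limit, and enough replicates individually reaching it; inconclusive = meets only the mean limit or only the replicate share; inactive = meets neither condition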
Hits are given with their value; n = inactive; u = inconclusive; x = no result given. The full list was thinned out, with hits kept by preference.

SMILES	T cruzi growth-1	IDH1 mut inh	GASC1 inh	T cruzi growth-2	T cruzi growth-3	NIH3T3 tox	NIH3T3 tox 2
O=C(C[C@@H]1C[C@@H]2c3cc(NS(=O)(=O)c4ccc(F)cc4)ccc3O[C@@H]2[C@@H](CO)O1)NCc1ccc(Oc2ccccc2)cc1	n	n	n	x	x	x	x
O=C(c1ccc(F)cc1)N1CCCCN2[C@H](C1)[C@H](c1ccc(-c3ccccc3)cc1)[C@@H]2CO	n	x	n	x	x	x	x
C[C@H](CO)N1C[C@H](C)[C@H](CN(C)Cc2ccc(C(=O)O)cc2)Oc2ccc(NC(=O)Nc3ccccc3)cc2CC1=O	n	n	n	x	x	x	x
O=C(Nc1cccc(O)c1)c1cc(S(=O)(=O)N2CCOCC2)ccc1Cl	x	n	x	x	x	x	x
O=C(Nc1ccccc1)N1CC(=O)N2[C@@H](CO)[C@@H](c3ccc(C#Cc4cccnc4)cc3)[C@@H]2C1	x	x	n	x	x	x	x
O=C(C[C@@H]1C[C@@H]2c3cc(NC(=O)NC4CCCC4)ccc3O[C@@H]2[C@@H](CO)O1)NCc1cccc(F)c1	x	n	n	x	x	x	x
CC(C)CC#Cc1ccc2c(c1)O[C@@H](CN(C)Cc1ccc(F)cc1)[C@H](C)CN([C@@H](C)CO)S2(=O)=O	n	x	n	x	x	x	x
COc1ccc(S(=O)(=O)N(C)C[C@@H]2Oc3cc(-c4ccccc4OC)ccc3S(=O)(=O)N([C@H](C)CO)C[C@@H]2C)cc1	127	n	n	110	n	n	63
COc1ccc(NC(=O)N(C)C[C@@H]2OCCCC[C@H](C)Oc3ccc(N(C)C)cc3C(=O)N([C@H](C)CO)C[C@H]2C)cc1	n	n	n	x	x	x	x
C[C@H](CO)N1C[C@H](C)[C@H](CN(C)Cc2ccc(C(F)(F)F)cc2)Oc2ccc(NC(=O)c3ccncc3)cc2CC1=O	n	n	n	x	x	x	x
C[C@H](CO)N1C[C@H](C)[C@@H](CN(C)C(=O)C2CCCCC2)OCCCC[C@H](C)Oc2ccc(NS(C)(=O)=O)cc2C1=O	n	x	n	x	x	x	x
C[C@H](CO)N1C[C@H](C)[C@@H](CN(C)S(C)(=O)=O)Oc2cc(C#Cc3ccc(F)cc3)ccc2S1(=O)=O	106	n	n	109	n	n	52
O=C(C[C@@H]1CC[C@@H]2[C@H](COC[C@H](O)CN2C(=O)c2ccncc2)O1)NCc1cccc(F)c1	n	x	n	x	x	x	x
C[C@H](CO)N1C[C@H](C)[C@H](CN(C)C(=O)Nc2cc(F)ccc2F)Oc2cc(-c3ccc(C#N)cc3)ccc2S1(=O)=O	n	x	n	x	x	x	x
C[C@H]1CN([C@@H](C)CO)C(=O)c2cc(NC(=O)Cc3ccccc3)ccc2O[C@H]1CN(C)Cc1ccc(C(=O)Nc2ccccc2N)cc1	u	n	n	n	n	n	u
C[C@H]1CN([C@@H](C)CO)S(=O)(=O)c2ccc(C#CC3CC3)cc2O[C@@H]1CN(C)C(=O)Nc1cc(F)ccc1F	111	n	n	108	n	39	36
Cc1noc(C)c1NC(=O)N(C)C[C@@H]1OCCCC[C@@H](C)Oc2ccc(NC(=O)Nc3ccc(C(F)(F)F)cc3)cc2C(=O)N([C@H](C)CO)C[C@H]1C	n	n	n	x	x	x	x
CC(C)NC(=O)N(C)C[C@H]1Oc2cc(C3=CCCC3)ccc2S(=O)(=O)N([C@H](C)CO)C[C@@H]1C	n	x	n	x	x	x	x
COc1ccc(CN(C)C[C@H]2OCCCC[C@@H](C)Oc3ccc(NC(=O)Nc4cccc5ccccc45)cc3C(=O)N([C@@H](C)CO)C[C@@H]2C)cc1	u	x	n	97	101	41	103
CN1C(=O)c2cc(NC(=O)Cc3ccccc3)ccc2OC[C@H]2O[C@H](CC(=O)NCc3ccc(Cl)cc3)CC[C@@H]21	n	x	n	x	x	x	x
N#C[C@H]1[C@H](c2ccc(C#CC3CCCCC3)cc2)[C@@H](CO)N1S(=O)(=O)c1ccccc1	n	x	n	x	x	x	x
O=C(C[C@H]1CC[C@H]2[C@@H](COC[C@@H](O)CN2Cc2cc(F)ccc2F)O1)N[C@H]1CCN(Cc2ccccc2)C1	158	x	n	n	n	n	n
COc1ccc(Br)cc1C(Nc1ccccn1)c1cc(Cl)c2cccnc2c1O (configuration not stated)	x	n	x	x	x	x	x
COCC(=O)N(C)C[C@@H]1[C@H](c2ccc(-c3cccnc3)cc2)[C@@H](CO)N1C(C)=O	100	x	n	n	n	n	n
C[C@@H]1CCCCO[C@@H](CN(C)S(=O)(=O)c2ccc(F)cc2)[C@@H](C)CN([C@@H](C)CO)C(=O)c2cc(NC(=O)Nc3cccc4ccccc34)ccc2O1	n	n	n	x	x	x	x
SMILES	T cruzi growth-1	IDH1 mut inh	GASC1 inh	T cruzi growth-2	T cruzi growth-3	NIH3T3 tox	NIH3T3 tox 2
O=C(C[C@H]1CC[C@H]2[C@@H](COC[C@@H](O)CN2S(=O)(=O)c2cccc(Cl)c2)O1)Nc1ccc(-c2ccccc2)cc1	109	x	n	107	108	n	92
C[C@H]1CN([C@@H](C)CO)C(=O)c2cc(C3=CCCC3)cnc2O[C@H]1CN(C)Cc1cccc(F)c1	n	n	n	x	x	x	x
C[C@H]1CN([C@@H](C)CO)S(=O)(=O)c2ccc(-c3ccccc3)cc2O[C@@H]1CN(C)Cc1cccc(F)c1	119.5	n	n	n	108.1	u	103.2
COc1cccc(NC(=O)N(C)C[C@@H]2Oc3ncc(C#Cc4ccccc4)cc3C(=O)N([C@@H](C)CO)C[C@H]2C)c1	118	x	x	111	103	n	n
Cc1sc2ncnc(SCC(=O)NC3CCCCC3)c2c1C	x	n	x	x	x	x	x
C[C@@H]1CN([C@@H](C)CO)S(=O)(=O)c2ccc(-c3cccc(F)c3)cc2O[C@@H]1CN(C)C	n	n	n	x	x	x	x
O=C(Nc1ccccc1F)N1C[C@@H]2[C@H](c3ccccc31)[C@H](CO)N2C(=O)C1CCOCC1	107	x	n	n	n	n	n
C/C=C/c1ccc2c(c1)O[C@H](CN(C)C(=O)Nc1ccc(C(F)(F)F)cc1)[C@H](C)CN([C@@H](C)CO)S2(=O)=O	u	n	n	98.9	n	45.9	68.8
COc1ccc(S(=O)(=O)N(C)C[C@@H]2Oc3cc(C4=CCCC4)ccc3S(=O)(=O)N([C@@H](C)CO)C[C@H]2C)cc1	n	n	n	x	x	x	x
O=C(C[C@@H]1C[C@H]2c3cc(NC(=O)C4CCC4)ccc3O[C@H]2[C@@H](CO)O1)NCc1ccccn1	n	n	n	x	x	x	x
C[C@@H](NC(=O)[C@H]1[C@H](CO)[C@H]2Cn3c(cccc3=O)[C@@H]1N2C(=O)C1CC1)c1ccccc1	103	x	n	n	n	n	n
CC=Cc1ccc2n(c1=O)C[C@H]1[C@H](CO)[C@@H](C(=O)NCCC)[C@@H]2N1C(=O)Nc1cc(F)ccc1F (mixture of isomers)	n	x	n	x	x	x	x
